Most compounds without a hit are left out; they make up all but 1.9% or so of the library.
XiGFP reactiv: reactivates the inactive X chromosome in mouse fibroblasts | XiGFP mouse fibroblasts, % GFP-positive cells imaging, 3 d; cells co-treated with 5-aza-dC sensitizer; scaled so ellipticine positive control = 100% | activation, % at 7.58 µM | 360,000 tested, 0.055% active | AID 743238;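 active = mean normalized replicate activation at least 10% and every replicate at or above 10%; inconclusive = only one of the two criteria met; inactive = mean below 10% and not all replicates reach 10%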
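Material: XiGFP fibroblasts, SV40-immortalized; Buffer or medium: DMEM containing 5-aza-dC; Compound dosing: single point; Times: 3 days compound exposure.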
DENV2 CPE rescue: inhibitors of DENV2 cytopathic effect; 350,000 tested, 1.7% active; DENV2-infected cells, cytopathic effect rescue, plate reader; CPE inhibition, % at 9.99 µM; AID 651640; in the data active = CPE inhibition above about 20%, passing the limit was not always enough; inconclusive = no clear call, values can overlap the other calls; tested in BHK-21 cells
FN deposit inh: fibronectin deposition inhibition. 350,000 tested, 0.086% active. AH1F fibroblasts, Alexa488-fibronectin deposition fluorescence, overnight. inhibition, % at 12.6 µM;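 active = mean inhibition across replicates of 30% or more, regardless of how many single replicates reach that level; inconclusive = mean under 30% yet at least half of replicates reach 30%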
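Assay system: AH1F fibroblast monolayer, labelled fibronectin deposition. Amount: 10000 cells per well. Also added: labelled fibronectin 24 nM. Compound: single-point pinned compound. Incubation: cell attachment 1 h, compound and FN exposure overnight. Detection: fluorescence after three HBSS washes, excitation 485 nm, emission 525 nm. Read-out: inhibition of fibronectin deposition signal.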
Cneo AK release: causes C. neoformans cell lysis; AID 651654; 360,000 tested, 0.2% active; lysis activity, % at 15 µM; adenylate kinase release luminescence, 4 h; normalised: neutral wells 0, clomiphene wells 100;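 active = mean lysis activity across replicates of at least 80%, whatever share of replicates individually reach that level; inactive = mean lysis activity below 80%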
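read-out = cell lysis signal | test system = log-phase Cryptococcus neoformans yeast cells | input = cells at 5 × 10^6 per mL | medium = fresh YPD growth medium | signal = luminescent adenylate kinase detection reagent | timing = 4 h at 37 °C static, read 1 h later | dosing = single dose | controls = Clomiphene as positive lysis control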
PGC1a acetyl inh: lowers PGC1a acetylation signal in U2OS cells; AlphaScreen anti-acetyl-lysine; with virally co-expressed GCN5 acetyltransferase; inhibition, % at 15.6 µM; 350,000 tested, 0.17% active; AID 651687;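 active = every replicate shows inhibition of at least 40%; inconclusive = mean inhibition at least 40% but some replicate below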
CFTR F508del cor: correctors of CFTR F508del function in bronchial epithelial cells; CFBE cells, YFP halide quenching; stimulated with forskolin plus potentiator P3; % fluorescence drop versus neutral controls; activity (quench increase), % at 7.58 µM; 350,000 tested, 0.36% active;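 active = mean added fluorescence quench of at least 8% versus neutral control, with both replicates also reaching 8%; inconclusive = only one of the mean or replicate conditions met; inactive = mean below 8% and not both replicates reaching 8%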;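 also: cells transiently co-express mutant CFTR-F508del with the halide-sensitive YFP; corrector assay measuring rescue of mutant channel to the surface after 24 h compound exposure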
Numbers stand for hits; 0 = inactive; ? = inconclusive; - = no result shown; ! = a repeat was not active.

SMILES | XiGFP reactiv | DENV2 CPE rescue | FN deposit inh | Cneo AK release | PGC1a acetyl inh | CFTR F508del cor
CCOc1ccc(Oc2nc(NCC(C)C)nc(N(C)C)n2)nn1 | - | - | - | 0 | 0 | -
C[C@H]1CN([C@@H](C)CO)C(=O)c2cccc(NC(=O)C3CCOCC3)c2O[C@H]1CN(C)CC1CCCCC1 | 0 | 44 | 0 | 0 | 0 | 0
C[C@H](CO)N1C[C@H](C)[C@H](CN(C)Cc2cccnc2)Oc2cc(-c3cccnc3)ccc2S1(=O)=O | 0 | - | 0 | - | 0 | 0
CCC(C)(C)NC(=O)C(OC(=O)c1ccco1)c1ccccc1OC (stereo not drawn) | - | - | 30.9 | 0 | 0 | -
C[C@@H]1CN([C@@H](C)CO)S(=O)(=O)c2ccc(C#CC3CC3)cc2O[C@H]1CN(C)Cc1cccnc1 | 0 | 0 | - | 0 | 0 | 0
Cn1cnc(S(=O)(=O)N2CC[C@@H]3[C@H](CO)Nc4ccc(C#Cc5ccc(F)cc5)cc4[C@@H]32)c1 | 0 | 27 | 0 | 0 | 0 | 0
C[C@@H]1CN([C@H](C)CO)S(=O)(=O)c2ccc(-c3ccc(C(=O)N(C)C)cc3)cc2O[C@H]1CN(C)C(=O)Cc1ccccn1 | 0 | 0 | 0 | 93.2! | 0 | 0
C[C@@H]1CN([C@@H](C)CO)C(=O)Cc2cc(NC(=O)Nc3ccc(F)cc3)ccc2O[C@H]1CN(C)Cc1ccc(Oc2ccccc2)cc1 | 0 | 0 | - | 0 | 0 | 0
C[C@H](CO)N1C[C@H](C)[C@@H](CN(C)Cc2ccc3c(c2)OCO3)OCCCC[C@H](C)Oc2ccc(NS(=O)(=O)c3ccc(Cl)cc3)cc2C1=O | 0 | 0 | 0 | 0 | 0 | 0
C[C@H]1CN([C@@H](C)CO)C(=O)c2cc(-c3ccccc3)cnc2O[C@@H]1CN(C)C(=O)Nc1ccc2c(c1)OCO2 | 0 | 0 | - | 0 | 0 | 0
Cc1ccc(OCC(=O)Nc2ccc(CN3CCCCC3)cc2)c(C)c1 | 0 | 0 | 0 | - | 0 | 8.3
O=[N+]([O-])c1ccc(N2CCCC2)nc1N1CCCC1 | 0 | 0 | 0 | 0 | 0 | 0
COc1cccc(S(=O)(=O)N(C)C[C@H]2Oc3cc(C#CCC(C)C)ccc3S(=O)(=O)N([C@@H](C)CO)C[C@H]2C)c1 | 0 | 44 | 0 | 0 | 0 | 0
C[C@@H]1COCn2nncc2CC[C@@H](Cc2ccc(Cl)cc2)C(=O)N1 | 0 | - | 0 | - | - | -
O=C(Cc1ccccn1)NCC[C@H]1CC[C@@H](NC(=O)c2ccccc2F)[C@@H](CO)O1 | 0 | 40.2 | 0 | 0 | 0 | 0
Cc1noc(C)c1NC(=O)Nc1ccc2c(c1)C(=O)N([C@H](C)CO)C[C@@H](C)[C@@H](CN(C)Cc1ccc(C(F)(F)F)cc1)OCCCC[C@H](C)O2 | 0 | 0 | - | 0 | 0 | 0
CO[C@@H]1CN(C)C(=O)c2cc(NC(=O)c3ccc4c(c3)OCO4)ccc2OC[C@@H](C)N(CC2CC2)C[C@H]1C | 0 | 0 | - | 0 | 105 | 0
COc1ccc(CN2[C@H](CO)[C@H]3c4ccccc4N(C(=O)Nc4ccc(F)cc4)C[C@H]32)cc1 | 0 | 21.9 | - | 0 | 0 | 0
Cc1ccc(NC(=O)COC(=O)CCC2CCCC2)c(Br)c1 | 0 | 0 | 0 | - | 0 | 9.4
CCCCN(CC)Cc1ccc(CNC(=O)Nc2ccc(Cl)cc2)o1 | 0 | 0 | 31 | - | 0 | 0
CCCNC(=O)N1[C@H](CNC(=O)c2cccc(F)c2)[C@@H](c2ccccc2)[C@@H]1CO | 0 | 43.2 | 0 | 0 | 0 | 0
Cc1noc(C)c1NC(=O)Nc1cccc2c1O[C@H](CN(C)S(=O)(=O)c1ccc(F)cc1)[C@@H](C)CN([C@H](C)CO)C2=O | 0 | 0 | 0 | 0 | 0 | 0
Cc1noc(C)c1NC(=O)Nc1cccc2c1O[C@H](CN(C)Cc1ccc(C(F)(F)F)cc1)[C@H](C)CN([C@@H](C)CO)C2=O | 0 | 20.8 | - | 0 | 0 | 0
CC(C)NC(=O)N(C)C[C@H]1OCCCC[C@H](C)Oc2ccc(NC(=O)Nc3ccc(F)cc3)cc2C(=O)N([C@@H](C)CO)C[C@H]1C | 0 | 56.0 | - | 0 | 0 | 0
COc1ccccc1C#Cc1ccc2c(c1)O[C@@H](CN(C)C(C)=O)[C@@H](C)CN([C@H](C)CO)S2(=O)=O | 0 | ? | 0 | 99 | 0 | 0
SMILES | XiGFP reactiv | DENV2 CPE rescue | FN deposit inh | Cneo AK release | PGC1a acetyl inh | CFTR F508del cor
C[C@H](CO)N1C[C@H](C)[C@@H](CN(C)C(=O)CN(C)C)Oc2ncc(-c3ccc(C(=O)N(C)C)cc3)cc2C1=O | 0 | 0 | - | 0 | 0 | 0
CO[C@@H]1CN(C)C(=O)c2ccc(NC(=O)NC(C)C)cc2OC[C@@H](C)NC[C@@H]1C | 0 | 0 | 0 | 0 | - | -
Cc1ccc(S(=O)(=O)Nc2ccc3c(c2)C(=O)N([C@@H](C)CO)C[C@@H](C)[C@H](CN(C)S(=O)(=O)c2c(C)noc2C)OCCCC[C@@H](C)O3)cc1 | 0 | 0 | 0 | 0 | 0 | 0
COc1cccc(-c2ccc3c(c2)[C@H]2[C@H](CCN2S(=O)(=O)c2cn(C)cn2)[C@@H](CO)N3)c1 | 0 | 98 | 0 | 0 | 0 | 0
CCCNC(=O)[C@@H]1[C@@H](CO)[C@@H]2Cn3c(ccc(-c4ccccc4)c3=O)[C@H]1N2C(=O)CC | 0 | 0 | - | - | 0 | 0
O=S(=O)(c1ccccc1)N1CCCCN2[C@H](CO)[C@H](c3ccc(-c4cncnc4)cc3)[C@@H]2C1 | 0 | 33.3 | - | 0 | 0 | 0
c1ccc(CCN2CCN=C2Nc2ccccc2)cc1 | 0 | 0 | 0 | 0 | 0 | 0
N#Cc1ccc(-c2ccc([C@H]3[C@@H](CO)N4CCCCN(C(=O)Nc5ccc(F)cc5)C[C@H]34)cc2)cc1 | 0 | 0 | - | 0 | 0 | 0
COc1ccc(NC(=O)N(C)C[C@@H]2OCCCC[C@H](C)Oc3ccc(NC(=O)c4ccncc4)cc3C(=O)N([C@@H](C)CO)C[C@@H]2C)cc1 | 0 | 0 | 0 | 0 | 0 | 0
O=C(Nc1ccccc1F)N1C[C@@H]2[C@H](c3ccccc31)[C@H](CO)N2C(=O)c1ccc(F)cc1 | 0 | 34.9 | - | 0 | 0 | 0
C[C@@H]1CCCCO[C@H](CN(C)C(=O)NC2CCCCC2)[C@@H](C)CN([C@H](C)CO)C(=O)c2cc(NC(=O)NC3CCCCC3)ccc2O1 | 0 | 78 | 0 | 0 | 0 | 0
COc1ccc(CN(C)C[C@@H]2OCCCC[C@H](C)Oc3ccc(NS(=O)(=O)c4ccc(Cl)cc4)cc3C(=O)N([C@@H](C)CO)C[C@H]2C)cc1 | 0 | 31.0 | 0 | 0 | 0 | 0
COc1cc(CC(C#N)(CO)c2nc3ccccc3[nH]2)ccc1OC(F)F (stereo not drawn) | 0 | 47.3 | 0 | 0 | 0 | 0
COc1ccc(-c2ccc3c(c2)[C@H]2[C@H](CCN2C(=O)c2ccc4c(c2)OCO4)[C@H](CO)N3)cc1 | 0 | 0 | 0 | 0 | 0 | 0
CO[C@H]1CN(C)C(=O)c2cc(NC(=O)NC3CCCC3)ccc2OC[C@@H](C)NC[C@H]1C | 0 | - | 0 | - | - | -
CNC[C@H]1Oc2ccc(N)cc2CC(=O)N(C)C[C@@H]1C | 0 | - | 0 | - | - | -
